Consider one compound from ChEMBL document CHEMBL4431376, “CZ415, a Highly Selective mTOR Inhibitor Showing in Vivo Efficacy in a Collagen Induced Arthritis Model” (ACS Med Chem Lett, 2016).

The nature of series [1]: Intrinsic clearance in pooled cryopreserved human hepatocytes at 1 uM incubated up to 90 mins by LC-MS/MS analysis. The format is ADME, cell-based, Hepatocyte. To be noted: 1.5 h. A digest of the protocol: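 Metabolic stability was assessed in liver microsomes (rat, dog, human) and hepatocytes (dog, human). Intrinsic clearance was calculated as μL/min/g liver.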
The nature of series [2]: Protein binding in rat plasma. The format is ADME, cell-free. Conditions: read-out: PPB (converted). A digest of the protocol: (§1)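 Plasma protein binding was determined in rat, mouse and human plasma, expressed as % bound.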
Series [3] in a line: Protein binding in mouse plasma. The format is ADME, cell-free. To be noted: read-out: PPB (converted). A digest of the protocol:
as §1

The nature of series [4]: Protein binding in human plasma. The format is ADME, cell-free. Conditions: read-out: PPB (converted). Summed up: as §1
The nature of series [5]: Plasma clearance in Sprague-Dawley rat at 1 mg/kg, iv as bolus dose or 3 mg/kg, po administered through gavage measured up to 8 hrs by LC-MS/MS analysis. The format is ADME, organism-based. Summed up:
(§2)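 Rats (n = 3 per route) given a 1 mg/kg intravenous bolus or 3 mg/kg as an oral solution. Vehicle was 5% DMSO/95% (10% Kleptose). Plasma concentration was followed over time to derive PK parameters and oral bioavailability. Clearance was also expressed relative to liver blood flow.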

Series [6] in a line: Blood clearance in Sprague-Dawley rat at 1 mg/kg, iv as bolus dose or 3 mg/kg, po administered through gavage measured up to 8 hrs by LC-MS/MS analysis. The format is ADME, organism-based. To be noted: whole blood. Summed up: as §2
A short description of series [7]: Plasma clearance in Sprague-Dawley rat at 1 mg/kg, iv as bolus dose or 3 mg/kg, po administered through gavage measured up to 8 hrs by LC-MS/MS analysis relative to liver blood flow. Conditions: in vivo. The format is ADME, organism-based. Summed up:
as §2

The nature of series [8]: Volume of distribution at steady state in Sprague-Dawley rat at 1 mg/kg, iv as bolus dose or 3 mg/kg, po administered through gavage measured up to 8 hrs by LC-MS/MS analysis. The format is ADME, organism-based. Conditions: in vivo, read-out: Vdss. Summed up:
as §2

Series [9] in a line: Cmax in Sprague-Dawley rat at 1 mg/kg, iv as bolus dose by LC-MS/MS analysis. The format is ADME, organism-based. Further details: dose 1 mg/kg, route intravenous. To be noted: in vivo. A digest of the protocol:
as §2

The nature of series [10]: Cmax in Sprague-Dawley rat at 3 mg/kg, po administered through gavage by LC-MS/MS analysis. Further details: dose 3 mg/kg, route oral. The format is ADME, organism-based. To be noted: in vivo. Summed up:
as §2

Series [11] can be described thus: Mean residence time in Sprague-Dawley rat at 1 mg/kg, iv as bolus dose or 3 mg/kg, po administered through gavage by LC-MS/MS analysis. The format is ADME, organism-based. Conditions: in vivo. A digest of the protocol: as §2
A short description of series [12]: AUC (0 to infinity) in Sprague-Dawley rat at 1 mg/kg, iv as bolus dose by LC-MS/MS analysis. The format is ADME, organism-based. Also on record: dose 1 mg/kg, route intravenous, time infinity. To be noted: in vivo. A digest of the protocol: as §2
A short description of series [13]: AUC (0 to infinity) in Sprague-Dawley rat at 3 mg/kg, po administered through gavage by LC-MS/MS analysis. The format is ADME, organism-based. Also on record: dose 3 mg/kg, route oral, time infinity. To be noted: in vivo. Summed up:
as §2

The nature of series [14]: Oral bioavailability in Sprague-Dawley rat at 3 mg/kg administered through gavage measured up to 8 hrs by LC-MS/MS analysis. The format is ADME, organism-based. To be noted: in vivo. A digest of the protocol: as §2
The nature of series [15]: Tmax in Sprague-Dawley rat at 3 mg/kg, po administered through gavage by LC-MS/MS analysis. The format is ADME, organism-based. To be noted: in vivo. Summed up: as §2
In series [16] the test system is Mus musculus. The series can be described thus: Anti-inflammatory activity in DBA/1 OlaHsd mouse immunized with bovine type2 collagen in Freund's complete adjuvant assessed as reduction in AUC of clinical arthritis score at 10 mg/kg, po bid administered starting on day 22 post immunization until day 33 post immunization relative to control. The format is functional. Also on record: scale not given: the % may be the effect or the level left. Conditions: in the assay text read “until day 34 post immunization” for “until day 33 post immunization”. Summed up:
(§3)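 Semiestablished CIA design. Mice received bovine type II collagen at day 0 with a boost at day 21. Dosing at 10 mg/kg PO bid ran from day 22 to day 34, in 5% DMSO/95% (10% kleptose), n = 10 per group; normal controls n = 4. Paws were scored daily for erythema and swelling (0–5), summarized as AUC. Body weight was tracked over time.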

Series [17] is described as follows: AUC in DBA/1 OlaHsd mouse immunized with bovine type2 collagen in Freund's complete adjuvant at 10 mg/kg, po bid administered starting on day 22 post immunization measured on day 31 post immunization. The format is ADME, organism-based. Conditions: in vivo. Summed up:
(§4)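 Blood drug levels were measured on study day 31 in CIA mice dosed at 10 mg/kg PO bid (n = 10), with vehicle 5% DMSO/95% (10% kleptose). AUC and Cmax were derived from these levels. Time above EC50 was judged against the human whole-blood IFNγ assay EC50 and the anti-CD3 mouse PK/PD EC50.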

A short description of series [18]: Cmax in DBA/1 OlaHsd mouse immunized with bovine type2 collagen in Freund's complete adjuvant at 10 mg/kg, po bid administered starting on day 22 post immunization measured on day 31 post immunization. Further details: dose 10 mg/kg, route oral. To be noted: in vivo. The format is ADME, organism-based. Summed up: as §4
The subject of series [19] is Mus musculus. The experiment in a line: Time duration for free plasma concentration stays above invivo EC50 in DBA/1 OlaHsd mouse immunized with bovine type2 collagen in Freund's complete adjuvant at 10 mg/kg, po bid administered starting on day 22 post immunization measured on day 31 post immunization. To be noted: in vivo. The format is ADME, organism-based. Summed up:
as §4

Series [20] can be described thus: Toxicity in DBA/1 OlaHsd mouse immunized with bovine type2 collagen in Freund's complete adjuvant assessed as body weight loss at 10 mg/kg, po bid administered starting on day 22 post immunization measured on day 26 post immunization. The format is organism-based. Conditions: in vivo. A digest of the protocol: as §3
Series [21] has as its system Mus musculus. The series can be described thus: Time duration for free plasma concentration stays above invitro EC50 for human whole blood in DBA/1 OlaHsd mouse immunized with bovine type2 collagen in Freund's complete adjuvant at 10 mg/kg, po bid administered starting on day 22 post immunization measured on day 31 post immunization. To be noted: in vivo. The format is ADME, organism-based. A digest of the protocol: as §4

For series [22], the species on record is Mus musculus. The experiment in a line: animal or person. To be noted: C57BL/6J.
The species entered for series [23] is Mus musculus. The series can be described thus: animal or person. Conditions: C57BL/6J. The source holds these as a separate data set.

Turning to `CCNC(=O)Nc1ccc(-c2nc(N3CCOC[C@@H]3C)c3c(n2)C(C)(C)S(=O)(=O)C3)cc1`, the CLH entry in series [1] is “<= 0.5 microL/min/g”. Also, the fraction unbound in [2] was 0.31; in series [3], 0.11; in series [4], 0.19. Also, the figures for the clearance in [5] and in series [6] were 49 mL/min/kg and 41 mL/min/kg, respectively. Moreover, the CL in series [7] was found to be 45%. In addition, the Vd in [8] stood at 3.1 L/kg. Moreover, the Cmax in series [9] came out at 710 nM; in series [10], 430 nM; in [18] it was 1700 nM. The compound also came in with an MRT in series [11] of 66 min. Also, the area under the curve AUC(0-inf) in [12] came out at 0.76 µM·h; in series [13], 1 µM·h. Also, the bioavailability in [14] was found to be 44%. In [15], the time of peak concentration (Tmax) amounted to 30 min. Further, the Activity in the series on Mus musculus [16] is reported as 59%; in [20], “Non-Toxic”. Further, in series [17], the exposure (AUC) was found to be 14 µM·h. Further, the Time result in the series on Mus musculus [19] and with Mus musculus [21] was “<= 8 hr” in each case. In addition, the EC50 in the series filed under Mus musculus [22] was 55 nM; in the series listed under Mus musculus [23], 220 nM.
